# KDM4C inh: inhibitors of GASC-1 (KDM4C) histone demethylase, primary screen, biochemical, single concentration HTS | inhibition, % at 12.5 µM | GST-KDM4C 2-372, H3K9me3 peptide, LANCE TR-FRET | Lysine-specific demethylase 4C (Homo sapiens), Q9H3R0 | 96,000 compounds, 0.15% hits | AID 720574, 2013;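 active means mean replicate inhibition above about 25%, with at least 55% of replicates also reaching it, limit read from the data, passing the limit was not always enough; inconclusive means only one of those two conditions met; inactive means neither condition met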
# Target sequence (Q9H3R0 2-372 limits assumed): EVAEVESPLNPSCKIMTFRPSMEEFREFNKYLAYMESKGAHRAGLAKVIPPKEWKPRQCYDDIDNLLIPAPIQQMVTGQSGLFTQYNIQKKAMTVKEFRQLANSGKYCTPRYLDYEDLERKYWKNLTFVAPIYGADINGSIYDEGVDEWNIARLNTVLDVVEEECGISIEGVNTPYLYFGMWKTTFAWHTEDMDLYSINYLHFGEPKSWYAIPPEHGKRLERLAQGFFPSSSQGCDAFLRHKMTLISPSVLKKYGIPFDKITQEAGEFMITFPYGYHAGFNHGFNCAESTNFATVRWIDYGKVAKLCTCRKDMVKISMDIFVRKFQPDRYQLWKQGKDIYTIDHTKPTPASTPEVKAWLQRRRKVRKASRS
#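 Assay system: GST-GASC-1 enzyme fragment 2-372 | Amount: 10 nM enzyme | Medium: HEPES buffer, pH 7.5, plus ascorbate | Reagent: H3K9me3 peptide substrate, Fe(II), 2-oxoglutarate | Doses: Single-point compound screen | Incubation: 30 min demethylation and 1 h detection at room temperature | Measured by: LANCE TR-FRET, excitation 340 nm, emissions 618 and 671 nm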
# Pf Dd2 inh: P. falciparum Dd2 growth inhibitors, primary screen, SYBR Green fluorescence, single dose replicates | 72 h; active compounds read low | activity change, % at 10 µM | 94,000 compounds, 2.3% hits; in the data active means activity change below about -80%; inconclusive means no clear call, values can overlap the other calls
# IDH1 R132H inh: inhibitors of IDH1 R132H reductase, primary screen, biochemical, plate reader, single point; Isocitrate dehydrogenase [NADP] cytoplasmic (Homo sapiens), O75874; diaphorase/resazurin fluorescence, 60 min; inhibition, % at 10 µM; 70,000 compounds, 0.18% hits; AID 624101, 2012; in the data active means inhibition above about 34%; inconclusive means no clear call, values can overlap the other calls; inactive means below about 11%;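 further: 0% = DMSO and 100% = no enzyme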
# T cruzi growth-1: T. cruzi intracellular proliferation inhibitors, primary screen, cell-based, beta-gal Tulahuen parasites, NIH3T3 host, luminescence; T. cruzi beta-gal in NIH3T3, GalScreen luminescence, 90 h; inhibition, % at 8.34 µM; 77,000 compounds, 5.9% hits;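 active means mean inhibition above about 93%, with at least 55% of replicates each passing it, limit read from the data, passing the limit was not always enough; inconclusive means only one of those two conditions holds; inactive means neither condition holds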
# T cruzi growth-2: T. cruzi intracellular proliferation inhibitors, confirmation, cell-based, NIH3T3 host, beta-gal parasite, luminescence, cherry-pick | 5,600 compounds, 72% hits | T. cruzi beta-gal in NIH3T3, GalScreen luminescence, 90 h | inhibition, % at 8.35 µM | shares compounds with T cruzi growth-1;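 active means mean replicate inhibition above about 95% and at least 55% of replicates individually reaching it, limit read from the data; inconclusive means only one of the two criteria is met; inactive means neither criterion is met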
# T cruzi growth-3: inhibitors of intracellular T. cruzi replication, confirmation, NIH3T3 host cells, beta-gal parasites, cherry-pick, set 2; AID 651740, 2012; inhibition, % at 2.09 µM; 5,600 compounds, 21% hits; T. cruzi beta-gal in NIH3T3, GalScreen luminescence, 90 h; shares compounds with T cruzi growth-1;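 active means mean inhibition above about 95%, with at least 55% of replicates also reaching it, limit read from the data; inconclusive means meets just one of the two conditions; inactive means meets neither condition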;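 further: plate controls were neutral control median for no effect and positive control median for full effect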
# 3T3 cytotox: cytotoxicity in mouse NIH/3T3 fibroblasts, confirmation, cytotoxicity control for T. cruzi proliferation inhibitor project, cell-based, cherry-pick, single point; 5,600 compounds, 14% hits; AID 651742, 2012; shares compounds with T cruzi growth-1; cytotoxicity (signal decrease), % at 8.35 µM; NIH/3T3 viability, CellTiter-Glo ATP luminescence, 90 h;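 active means mean signal decrease across replicates above about 35% based on untreated-well scatter, with enough replicates individually passing, limit read from the data; inconclusive means no rule stated though some were filed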;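 further: 0% = median of neutral control wells and 100% = median of positive control wells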
# 3T3 cytotox 2: NIH/3T3 fibroblast cytotoxicity, confirmation, cytotoxicity control, cell-based, cherry-pick, single point, set 2; shares compounds with T cruzi growth-1; NIH/3T3 viability, CellTiter-Glo ATP luminescence, 90 h; inhibition, % at 24.9 µM; 5,600 compounds, 56% hits; AID 651744, 2012;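 active means mean loss of cell viability signal at or above a set limit, and enough replicates individually reaching it; inconclusive means meets only the mean limit or only the replicate share; inactive means meets neither condition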;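 further: 0% = median of neutral control wells and 100% = median of positive control wells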
# An asterisk follows results filed as active; u = inconclusive; x = no result shown. A selection: hits, their analogues and other compounds. The true share with any hit is near 5.9%.
SMILES,KDM4C inh,Pf Dd2 inh,IDH1 R132H inh,T cruzi growth-1,T cruzi growth-2,T cruzi growth-3,3T3 cytotox,3T3 cytotox 2
OC[C@@H]1[C@@H](c2ccc(-c3ccccc3)cc2)[C@H]2CN(CCC(F)(F)F)CCCCN12,1,-72,x,85,x,x,x,x
CC(C)NC(=O)N[C@@H]1CC[C@H](CCNC(=O)C2CCC2)O[C@@H]1CO,-2,-6,0,x,x,x,x,x
C[C@@H]1CN([C@@H](C)CO)S(=O)(=O)c2ccc(-c3ccccc3)cc2O[C@@H]1CN(C)Cc1cccc(F)c1,2,-69,x,123*,92,112*,14,107*
C[C@@H]1CN([C@@H](C)CO)S(=O)(=O)c2ccc(-c3ccccc3)cc2O[C@@H]1CN(C)CC1CC1,-2,-44,1,71,x,x,x,x
CCCC#Cc1ccc2c(c1)O[C@H](CN(C)S(=O)(=O)c1cccc(F)c1)[C@H](C)CN([C@H](C)CO)S2(=O)=O,1,-49,0,122*,103*,108*,16,75*
C[C@H](CO)N1C[C@H](C)[C@H](CN(C)Cc2ccc(F)cc2)Oc2ncc(C#Cc3ccccc3)cc2C1=O,0,-5,1,u,103*,88,12,101*
O=S(=O)(N[C@@H]1CC[C@H](CCn2cc(-c3cccc(F)c3)nn2)O[C@H]1CO)c1ccccc1,-4,1,0,9,x,x,x,x
COc1cccc(S(=O)(=O)N2CC[C@@H]3[C@H](CO)Nc4ccc(C#Cc5cccnc5)cc4[C@@H]32)c1,-1,-8,x,110*,108*,71,29,22
CN(C)CC#Cc1ccc([C@@H]2[C@@H](CO)N3CCCCN(C(=O)Nc4cc(F)ccc4F)C[C@H]23)cc1,4,-4,x,100*,u,45,8,28*
Cc1ccc(S(=O)(=O)N(C)C[C@@H]2Oc3cc(C#Cc4ccccc4)ccc3S(=O)(=O)N([C@H](C)CO)C[C@H]2C)cc1,-1,-59,0,x,x,x,x,x
COCC#Cc1ccc([C@H]2[C@@H](CO)N3CCCCN(S(=O)(=O)c4ccccc4F)C[C@@H]23)cc1,0,-24,x,107*,106*,73,7,20
O=C(C[C@H]1CC[C@H]2[C@@H](COC[C@H](O)CN2Cc2ccc3c(c2)OCO3)O1)Nc1ccc(-c2ccccc2)cc1,0,-7,x,104*,98*,52,27,57*
C[C@H](CO)N1C[C@H](C)[C@@H](CN(C)C(=O)Nc2ccc(C(F)(F)F)cc2)Oc2c(NC(=O)c3ccc(-c4nccs4)cc3)cccc2C1=O,16,12,x,71,x,x,x,x
CC(C)C#Cc1ccc([C@H]2[C@@H](CO)N3CCCCN(S(=O)(=O)Cc4ccccc4)C[C@H]23)cc1,2,-66,x,103*,105*,73,58*,105*
CCCC#Cc1ccc([C@H]2[C@H](CO)N3CCCCN(S(=O)(=O)c4ccccc4C)C[C@@H]23)cc1,-1,-21,x,96*,86,99*,u,103*
CCC(=O)Nc1ccc2c(c1)C(=O)N(C)C[C@H](OC)[C@H](C)CN(C(=O)CN1CCOCC1)[C@H](C)CO2,0,x,0,-82,x,x,x,x
